Measurements taken from ChEMBL document CHEMBL2434834, “Synthesis of pyrido[2,1-a]isoquinolin-4-ones and oxazino[2,3-a]isoquinolin-4-ones: new inhibitors of mitochondrial respiratory chain” (Eur J Med Chem, 2013).

What was measured:
[1] = Inhibition of NADH oxidase in beef heart sub-mitochondrial particles after 5 mins; set-up: species or system Bos taurus
In short: (§1)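 Inverted beef-heart submitochondrial particles were made by extensive sonication of frozen-thawed mitochondria and stored at -70 °C at 28 mg/mL protein (Bradford). After incubation with inhibitor, particles were diluted to […] in 50 mM potassium phosphate pH 7.4 with 1 mM EDTA, at 22 °C with NADH. Aerobic NADH oxidation was followed at 340 nm (ε 6.22 mM⁻¹ cm⁻¹), with rates taken from the linear decrease at increasing inhibitor concentrations.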

[2] = Inhibition of NADH oxidase in beef heart sub-mitochondrial particles by UV-spectrophotometric analysis; set-up: species or system Bos taurus; in short: as §1

SMILES | IC50 [1] | IC50 [2]
CC(C)Cc1cnc(CC(C)C)c(=O)[nH]1 | 13000 nM | –
COc1cc2c(cc1OC)C1(Cc3ccccc3)OC(C)=CC(=O)N1CC2 (stereo not given) | – | 1530 nM
COc1cc2c(cc1OC)C1(C)OC(C)=CC(=O)N1CC2 (stereo not given) | – | 1360 nM
COc1cc2c(cc1OC)-c1cc(C)cc(=O)n1CC2 | – | 8230 nM
COc1cc2c(cc1OC)C1(C)OC(c3ccccc3)=CC(=O)N1CC2 (stereo not given) | – | 1320 nM
COc1cc2c(cc1OC)-c1cc(-c3ccco3)cc(=O)n1CC2 | – | 12500 nM
COc1cc2c(cc1OC)C1(C)OC(c3ccco3)=CC(=O)N1CC2 (stereo not given) | – | 900 nM
Cc1cc2n(c(=O)c1)CCc1cc(O)c(O)cc1-2 | – | 3440 nM
COc1cc2c(cc1OC)-c1c(-c3ccccc3Br)c(C)cc(=O)n1CC2 | – | 4240 nM
COc1cc2c(cc1OC)C1(Cc3ccccc3Br)OC(C)=CC(=O)N1CC2 (stereo not given) | – | 1390 nM
COc1cc2c(cc1OC)-c1c(-c3ccccc3)c(C)cc(=O)n1CC2 | – | 4690 nM
COc1cc(O)c2nc3n(c(=O)c2c1)-c1ccccc1C(=O)N1CCC[C@@H]31 | 2500 nM | –
COc1ccc2nc3n(c(=O)c2c1)-c1ccccc1C(=O)N1CCC[C@@H]31 | 1500 nM | –
COc1cc2c(cc1OC)-c1cc(-c3ccccc3)cc(=O)n1CC2 | – | > 30000 nM
C=C(C)[C@H]1Cc2c(ccc3c2O[C@@H]2COc4cc(OC)c(OC)cc4[C@@H]2C3=O)O1 [ROTENONE] | – | 5.1 nM
